DNMT1 block: inhibitors of human DNMT1 | P26358 | DNMT1 molecular beacon, Hinp1I cleavage, fluorescence | inhibition (reported as % activation of signal), % at 10 µM | 0.83% of 360,000 active | AID 588458; in the data active = inhibition above about 50%
Target sequence (P26358 504-1616 limits assumed): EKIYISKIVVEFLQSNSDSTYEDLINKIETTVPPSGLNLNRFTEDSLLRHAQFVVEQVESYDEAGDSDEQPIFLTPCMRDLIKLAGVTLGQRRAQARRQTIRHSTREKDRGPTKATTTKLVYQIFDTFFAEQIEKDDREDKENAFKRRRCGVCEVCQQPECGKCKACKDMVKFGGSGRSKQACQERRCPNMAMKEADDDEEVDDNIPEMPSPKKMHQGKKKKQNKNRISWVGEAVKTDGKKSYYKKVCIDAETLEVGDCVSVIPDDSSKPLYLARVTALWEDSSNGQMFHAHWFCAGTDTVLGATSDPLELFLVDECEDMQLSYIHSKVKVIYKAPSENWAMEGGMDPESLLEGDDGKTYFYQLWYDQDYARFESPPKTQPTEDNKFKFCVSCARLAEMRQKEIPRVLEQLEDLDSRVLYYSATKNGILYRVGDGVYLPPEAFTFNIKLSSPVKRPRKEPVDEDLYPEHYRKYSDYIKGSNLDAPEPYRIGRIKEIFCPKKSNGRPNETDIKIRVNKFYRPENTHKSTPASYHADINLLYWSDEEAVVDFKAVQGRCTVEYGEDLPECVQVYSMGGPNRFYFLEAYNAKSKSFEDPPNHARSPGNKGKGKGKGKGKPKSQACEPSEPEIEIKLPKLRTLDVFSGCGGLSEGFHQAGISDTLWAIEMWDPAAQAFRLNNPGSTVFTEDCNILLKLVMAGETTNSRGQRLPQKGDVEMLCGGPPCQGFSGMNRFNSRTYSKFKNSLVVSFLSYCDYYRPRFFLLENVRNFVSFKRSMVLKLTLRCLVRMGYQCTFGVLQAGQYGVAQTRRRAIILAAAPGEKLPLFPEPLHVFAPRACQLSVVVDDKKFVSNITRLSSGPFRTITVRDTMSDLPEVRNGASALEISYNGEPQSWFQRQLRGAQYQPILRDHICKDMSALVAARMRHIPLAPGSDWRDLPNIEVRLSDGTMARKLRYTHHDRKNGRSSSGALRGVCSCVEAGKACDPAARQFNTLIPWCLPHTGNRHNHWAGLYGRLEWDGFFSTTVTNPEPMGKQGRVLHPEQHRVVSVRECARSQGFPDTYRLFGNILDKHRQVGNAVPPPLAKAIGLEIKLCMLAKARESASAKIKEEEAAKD
Scp1 inh: inhibitors of human Scp-1 phosphatase | Recombinant Scp1, phosphopeptide, malachite green phosphate absorbance | inhibition, % at 20 µM | 0.88% of 340,000 active | AID 493091;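 active = inhibition above about 50% at 20 µM, limit read from the data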;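 also: plate controls were DMSO wells with enzyme for no effect and wells lacking enzyme for full effect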
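System: SCP-1 catalytic domain; Reagent: Phospho 17-mer peptide substrate; Doses: one concentration, 20 µM, with 1.0% DMSO; Incubation: 45 min room-temperature reaction, 5 min colour, 30 min stabiliser; Signal: Phosphate-binding colour reagent, absorbance read at 630 nm.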
SUMO1-SIM PPI: modulators of human SUMO1-mediated protein-protein interactions. 0.33% of 360,000 active. AID 602429. SUMO1 binding to a labelled peptide, TR-FRET, 1 h. inhibition, % at 20 µM. P63165; in the data active = inhibition above about 37%
HKDC1 inhibitor: HKDC1 (human) hexokinase inhibition | 0.16% of 340,000 active | recombinant HKDC1, G6PDH/diaphorase resazurin coupled fluorescence | Q2TB90 | inhibition, % at 20 µM | AID 493160;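 active = inhibition above about 35% when tested at 20 µM, limit read from the data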;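 also: plate controls were DMSO wells with enzyme for no effect and DMSO wells lacking enzyme for full effect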
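Test system: Recombinant HKDC1 (HK5) hexokinase enzyme, produced in-house | Input: HKDC1 at 5 µg/mL | Buffer or medium: Tris pH 8.0 buffer with MgCl2, Tween-20, BSA, BME | Schedule: 90 min reaction incubation at room temperature, dark | Technique: Resazurin-to-resorufin fluorescence via G6PDH and diaphorase coupling, 525/613 nm | Controls: DMSO wells with and without enzyme mix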
LMPTP block: LMPTP (human) inhibition; recombinant LMPTP-A, OMFP fluorogenic substrate, fluorescence intensity; AID 651560; P24666; 0.22% of 360,000 active; inhibition, % at 20 µM;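 active = compounds that cut the enzyme signal by at least half of the control window in the single-dose screen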;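 also: plate controls were DMSO wells with enzyme plus substrate for no effect and substrate without enzyme for full effect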
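test system = LMPTP-A | amount = 0.625 nM LMPTP-A final | reagent = fluorogenic phosphatase substrate OMFP at 400 µM final | incubation = 50 min at room temperature | benchmarks = no-enzyme low control, uninhibited high control | medium = Bis-Tris pH 6.0, DTT, detergent | signal = fluorescence intensity of OMFP turnover product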
STEP block: inhibitors of human striatal-enriched phosphatase STEP. P54829. recombinant STEP, OMFP fluorogenic substrate, fluorescence. inhibition, % at 20 µM. 0.25% of 360,000 active. AID 588621;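 active = inhibition at 20 µM, scaled per plate between control wells, above about 37%, limit read from the data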;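 also: 0% = DMSO with enzyme and substrate and 100% = substrate only without enzyme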
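Test system: STEP tyrosine phosphatase / Reagent: OMFP at 25 µM / Doses: 20 µM, 1% DMSO / Read-out: percent inhibition scaled to no-enzyme and uninhibited-enzyme controls, plate-pattern corrected / Detection: FITC-channel fluorescence of OMFP product / Medium: Bis-Tris buffer pH 6.0, 2.5 mM DTT, 0.005% Tween 20 / Schedule: 20 min at room temperature, dark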
STEP conf: confirmation of human STEP phosphatase inhibitors; inhibition, % at 20 µM; AID 623866; recombinant STEP, OMFP fluorogenic substrate, fluorescence; shares compounds with STEP block; 32% of 520 active; call rule not given here;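 also: 0% = enzyme with substrate plus DMSO and 100% = substrate without enzyme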
* hit, by the source's call; · = no result given. Rows were chosen to be rich in hits. Some 1.8% of all compounds tested hit in one or more screens of this group.

SMILES | DNMT1 block | Scp1 inh | SUMO1-SIM PPI | HKDC1 inhibitor | LMPTP block | STEP block | STEP conf
Cc1cc(C)c(C(=O)COC(=O)CCNS(=O)(=O)c2c(Cl)cccc2Cl)cc1C | -4 | -16 | 1 | 17 | 4 | 3 | ·
COc1ccc(N2C(=O)C(Cl)=C(N3CCCC3)C2=O)cc1 | 8 | 6 | -29 | -2 | -1 | 6 | ·
COc1ccc(OC)c(NC(=O)CC(NC(C)=O)c2ccccc2)c1 (stereo not drawn) | -1 | -5 | 0 | -4 | -1 | -5 | ·
Cc1ccc(NC(=S)N(CCCN2CCOCC2)Cc2cccs2)c(C)c1 | 2 | -1 | -3 | -13 | -2 | 55* | 20
COc1ccc(N2CCN(C(=O)c3cc4c(s3)CCCCC4)CC2)cc1 | -7 | -1 | 4 | 4 | 4 | 2 | ·
CSc1nnc(-c2ccccc2)c(-c2ccccc2)n1 | 2 | -14 | -28 | 0 | 1 | 0 | ·
CCN(CC)c1ccc2cc(C(N)=O)c(=O)oc2c1 | 1 | 9 | -22 | -3 | -1 | -6 | ·
Cc1ccc(/C=C2/NC(=O)N(Cc3ccc(Br)cc3)C2=O)o1 | -13 | -5 | -8 | 6 | 0 | 2 | ·
CCOC(=O)/C(=C/C=C1\Sc2cc(OCC)c(OCC)cc2N1CC)C(C)=O | 46 | 3 | -172 | -4 | 17 | -134 | ·
NC(=O)CSc1nc2cc(S(=O)(=O)N3CCOCC3)ccc2o1 | 5 | 7 | -5 | -6 | -1 | 56* | 1
O=C(N/N=C/c1ccccn1)c1cc(-c2ccc(Cl)s2)[nH]n1 | 21 | 47 | 1 | -28 | 5 | 42* | 3
Cc1cccc(N2CCN(S(=O)(=O)c3ccc4c(c3)CCN4C(=O)CCC(=O)O)CC2)c1C | -3 | 33 | 5 | -12 | 0 | 41* | -2
O=C1CC(=O)Nc2cc(S(=O)(=O)NCc3cccs3)ccc2N1 | 3 | -3 | -2 | -3 | -1 | 74* | 8
CC1(OC(=O)C2CCCC2)C(=O)C=C2C=C(c3ccsc3)N(CCCCO)C=C2C1=O (stereo not drawn) | -9 | -11 | -10 | 19 | 1 | 0 | ·
COc1ccc(NC(=S)NCCCN2CCCC2=O)c(OC)c1 | 0 | 3 | -6 | -1 | -1 | 46* | 24
COc1cc(Cl)ccc1NC(=S)N(CCN1CCOCC1)C1CCN(C(C)=O)CC1 | 0 | 0 | -2 | 12 | -2 | 51* | 8
Cn1c(=O)c(C(=O)CN2CCc3ccccc32)c(N)n(Cc2ccccc2)c1=O | -24 | -6 | -1 | -12 | 1 | 3 | ·
COc1ccccc1N1C(=O)CC(N2CCN(c3ccc([N+](=O)[O-])cc3)CC2)C1=O (stereo not drawn) | 0 | -2 | -24 | -5 | 0 | 1 | ·
COc1cc(Br)cc(CN2CCN(c3ncccn3)CC2)c1O | 0 | -10 | 0 | -1 | -2 | -2 | ·
CCNc1nc(NC(N)=S)nc(NC(C)(C)C)n1 | -1 | -9 | 0 | -6 | 2 | 37* | 10
Nc1c(C(=O)c2ccc(Br)cc2)oc2ccccc12 | -4 | -10 | -6 | 2 | 0 | 43* | 19
Cc1cc2nc(/C=C/c3nc4cc(C)c(C)cc4[nH]3)[nH]c2cc1C | 27 | -4 | -1 | -3 | 39 | 46* | 19
O=C(N/N=C/c1ccncc1)c1cccc(S(=O)(=O)Nc2ccc(Cl)cc2)c1 | 3 | 11 | 79* | 12 | 26 | 74* | 95*
C=C(C)COc1ccc2c(CC)cc(=O)oc2c1 | 1 | -1 | 0 | 0 | 0 | 118* | 1
Cc1ccc(NC(=O)C(C)OC(=O)c2ccc(Cl)nc2)cc1S(=O)(=O)N1CCOCC1 (stereo not drawn) | -3 | 4 | 5 | -2 | 0 | 1 | ·
SMILES | DNMT1 block | Scp1 inh | SUMO1-SIM PPI | HKDC1 inhibitor | LMPTP block | STEP block | STEP conf
Fc1ccc2cc(-c3ccsc3)ncc2c1 | 4 | -8 | -22 | -1 | 1 | 2 | ·
CC1(C)C(=O)CC[C@]2(C)C3C(=O)C=C4[C@H]5C[C@@](C)(C(=O)O)CC[C@]5(C)CC[C@]4(C)[C@]3(C)CC[C@@H]12 (stereo partly drawn) | -1 | 30 | 11 | -1 | -1 | 1 | ·
COc1ccc(NC(=O)NNC(=O)C(C)Oc2ccc3ccccc3c2)cc1OC (stereo not drawn) | 1 | -10 | -5 | -3 | 0 | 0 | ·
COc1cc(OC)nc(NC(=S)NC(=O)c2ccccc2)n1 | 6 | 0 | 9 | 0 | 0 | 0 | ·
COc1ccc(NC(=O)c2cc(=O)c3ccccc3o2)cc1Cl | 18 | 36 | 8 | -2 | 1 | 42* | 28*
Cc1csc2ncc(C(=O)NCc3ccccn3)c(=O)n12 | 4 | -6 | 1 | 5 | 0 | 98* | 10
Cc1n[nH]c(=O)nc1NCc1ccc(Cl)cc1 | 3 | 0 | -2 | 1 | -2 | 39* | 20
CC(C)Oc1ccc(OCCCN2CCCCCC2)cc1 | -1 | -6 | -5 | -5 | -1 | 53* | -16
COc1ccc(C(=O)Nc2cc(-c3ccc(C)cc3)no2)cc1 | 5 | -1 | 0 | -1 | 1 | 94* | -5
NC(=O)N/N=C\c1cc(Br)ccc1O | 0 | -8 | -3 | 2 | -1 | 0 | ·
O=S1OCCN1c1ccccc1 (stereo not drawn) | 1 | -2 | 1 | -4 | -1 | 42* | 31
O=C1CCCN1CCCNC(=S)Nc1ccc(F)cc1 | 2 | 6 | 1 | -12 | -1 | 43* | 2
O=C(N/N=C/c1ccc(OC(=O)c2cccc(F)c2)cc1)c1cccnc1 | 48 | 20 | 21 | 7 | 57* | 98* | 2
COc1ccccc1C(=O)Nc1ccc(OCC(=O)N2CC(C)OC(C)C2)cc1 (stereo not drawn) | 27 | -4 | 4 | 6 | -2 | -6 | ·
Cc1csc2c(N3CCN(C(=S)Nc4ccc(F)cc4F)CC3)ncnc12 | -2 | 8 | 5 | 10 | 2 | 0 | ·
CCN1CCN(C(=S)c2ccc(Br)cc2)CC1 | -1 | -4 | -2 | -10 | 0 | 88* | 45*
CC(=O)c1ccc(NC(=O)C(C)Oc2ccc(N(C)S(=O)(=O)c3ccc(C)cc3)cc2)cc1 (stereo not drawn) | -9 | -8 | 1 | 4 | 2 | 4 | ·
O=S(=O)(O)c1cc(O)ccc1O | -4 | -11 | -6 | 2 | -1 | 0 | ·
Cc1cccc(N2CCN(C(=O)CCNS(=O)(=O)c3ccc4c(c3)oc(=O)n4C)CC2)c1C | -2 | 7 | -3 | -1 | 0 | 74* | 1
